Results reported in ChEMBL document CHEMBL4190373, “Tumor Targeting with Novel Pyridyl 6-Substituted Pyrrolo[2,3- d]Pyrimidine Antifolates via Cellular Uptake by Folate Receptor α and the Proton-Coupled Folate Transporter and Inhibition of De Novo Purine Nucleotide Biosynthesis” (J Med Chem, 2018).
Calls of active or inactive are those of the source. No cut-off for these calls is given here.

Legend:
[1] = biological target: T1, Proton-coupled folate transporter (Homo sapiens) (UniProt Q96NT5); assay: Inhibition of [3H]MTX uptake at human PCFT expressed in Chinese hamster R2/PCFT4 cells at 10 uM at pH 6.8 by scintillation counting method relative to control; format: cell-based
T1 sequence (whole entry): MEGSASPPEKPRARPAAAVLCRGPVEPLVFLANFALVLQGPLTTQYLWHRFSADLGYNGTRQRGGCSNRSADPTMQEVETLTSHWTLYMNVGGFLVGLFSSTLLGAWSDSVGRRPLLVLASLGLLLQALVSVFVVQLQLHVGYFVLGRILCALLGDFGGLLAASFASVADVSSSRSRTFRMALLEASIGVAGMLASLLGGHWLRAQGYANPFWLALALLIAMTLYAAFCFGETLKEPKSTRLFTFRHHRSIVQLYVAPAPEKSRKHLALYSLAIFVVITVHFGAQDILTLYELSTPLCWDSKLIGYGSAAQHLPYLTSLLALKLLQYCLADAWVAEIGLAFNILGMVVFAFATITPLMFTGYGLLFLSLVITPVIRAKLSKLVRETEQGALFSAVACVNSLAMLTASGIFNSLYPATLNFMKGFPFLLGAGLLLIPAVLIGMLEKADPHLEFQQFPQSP
Procedure, shortened: (§1)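 Buffers: MES-buffered saline pH 5.5 or HEPES-buffered saline pH 6.8, with 1 or 10 µM inhibitor. Quenched with ice-cold DPBS, counted by scintillation, normalized to protein and untreated controls. Mean ± SE, 3 experiments.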

Mus musculus [2] = assay: Toxicity in folate-deficient diet fed ICR SCID mouse assessed as body weight loss at […], iv administered every 4 days for 4 times starting on day 3 measured twice per week; settings: in vivo
[3] = Cytotoxicity in RFC-null Chinese hamster R2 cells assessed as reduction in cell viability measured after 96 hrs by Cell-Titer Blue assay; format: cell-based; settings: Cricetulus griseus, R2, 96 h
Procedure, shortened: (§2)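 CHO sublines expressing human PCFT (R2/PCFT4) or RFC (PC43-10), transporter-null R2, and empty-vector R2(VC). Continuous drug up to 1000 nM, up to 96 h, CellTiter-Blue fluorescence.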

[4] = biological target: T1, Proton-coupled folate transporter (Homo sapiens); assay: Inhibition of [3H]MTX uptake at human PCFT expressed in Chinese hamster R2/PCFT4 cells at 1 uM at pH 5.5 by scintillation counting method relative to control; format: cell-based; procedure, shortened: as §1
[5] = biological target: T1, Proton-coupled folate transporter (Homo sapiens); settings: 1 uM
IGROV-1 [6] = assay: Antitumor activity against human IGROV1 cells xenografted in folate-deficient diet ICR SCID mouse assessed as tumor growth delay time at […], iv administered every 4 days for 4 times starting on day 3 measured twice per week
KB [7] = assay: Antiproliferative activity against human KB cells expressing human RFC/FR-alpha/PCFT assessed as reduction in cell viability up to 1000 nM measured after 96 hrs in presence of thymidine by Cell-Titer Blue assay; format: functional, cell-based
IGROV-1 [8] = assay: Antitumor activity against human IGROV1 cells xenografted in folate-deficient diet fed ICR SCID mouse assessed as tumor growth inhibition at 150 mg/kg, iv administered every 2 days for 8 times starting on day 3 measured twice per week up to 49 days; format: functional, organism-based
Procedure, shortened: (§3)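 Female SCID mice, 10 weeks, ~20 g. Fed folate-deficient or folate-replete diet from 14 days before bilateral s.c. IGROV1 tumor fragments (30-60 mg, trocar). […] Weighed daily, tumors measured twice weekly. Growth delay = T-C days to 1000 mg, median.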

KB [9] = assay: Antiproliferative activity against human KB cells expressing human RFC/FR-alpha/PCFT assessed as reduction in cell viability up to 1000 nM measured after 96 hrs in presence of AICA by Cell-Titer Blue assay; format: functional, cell-based
[10] = biological target: T1, Proton-coupled folate transporter (Homo sapiens); assay: Inhibition of [3H]MTX uptake at human PCFT expressed in Chinese hamster R2/PCFT4 cells at 10 uM at pH 5.5 by scintillation counting method relative to control; format: cell-based; procedure, shortened: as §1
IGROV-1 [11] = assay: Antitumor activity against human IGROV1 cells xenografted in folate-deficient diet fed ICR SCID mouse assessed as tumor growth delay time at 150 mg/kg, iv administered every 2 days for 8 times starting on day 3 measured twice per week; format: functional; procedure, shortened: as §3
KB [12] = assay: Antiproliferative activity against human KB cells expressing human RFC/FR-alpha/PCFT assessed as reduction in cell viability measured after 96 hrs in presence of folic acid by Cell-Titer Blue assay; format: functional, cell-based
IGROV-1 [13] = assay: Antiproliferative activity against human IGROV1 cells expressing human FR-alpha/PCFT assessed as reduction in cell viability measured after 96 hrs in presence of folic acid by Cell-Titer Blue assay; format: functional, cell-based; settings: IGROV-1, 96 h
Procedure, shortened: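 IGROV1 growth inhibition in folate-free RPMI 1640 with 10% dialyzed FBS, 2 nM leucovorin and 2 mM L-glutamine, with 200 nM folic acid added to block FR-mediated uptake. Drug present continuously up to 1000 nM for up to 96 h. Readout by CellTiter-Blue fluorescence.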

[14] = Growth inhibition of Chinese hamster R2(VC) cells after 96 hrs celltiter-blue assay; settings: Cricetulus griseus; procedure, shortened: as §2
KB [15] = assay: Antiproliferative activity against human KB cells expressing human RFC/FR-alpha/PCFT assessed as reduction in cell viability up to 1000 nM measured after 96 hrs in presence of adenosine by Cell-Titer Blue assay; format: functional, cell-based
[16] = biological target: T2, Proton-coupled folate transporter (Homo sapiens, UniProt Q96NT5); assay: Inhibition of [3H]MTX uptake at human PCFT expressed in Chinese hamster R2/PCFT4 cells at pH 5.5 measured after 2 mins by Dixon plot analysis; format: cell-based
T2 sequence (Q96NT5 whole entry): T1 sequence (whole entry)

IGROV-1 [17] = assay: Antiproliferative activity against human IGROV1 cells expressing human FR-alpha/PCFT assessed as reduction in cell viability measured after 96 hrs by Cell-Titer Blue assay; format: functional, cell-based; settings: IGROV-1, 96 h
Mus musculus [18] = assay: Toxicity in folate-deficient diet fed ICR SCID mouse assessed as body weight loss at 150 mg/kg, iv administered every 2 days for 8 times starting on day 3 measured twice per week; format: organism-based; settings: in vivo, 48 h; procedure, shortened: as §3
IGROV-1 [19] = assay: Antitumor activity against human IGROV1 cells xenografted in high folate diet fed ICR SCID mouse assessed as tumor growth inhibition at 150 mg/kg, iv administered every 2 days for 8 times starting on day 3 measured twice per week; format: functional, organism-based; procedure, shortened: as §3
KB [20] = assay: Antiproliferative activity against human KB cells expressing human RFC/FR-alpha/PCFT assessed as reduction in cell viability measured after 96 hrs by Cell-Titer Blue assay; format: functional, cell-based
[21] = biological target: Folate receptor beta (Homo sapiens) (UniProt P14207); assay: Displacement of [3H]folic acid from human FR-beta receptor expressed in Chinese hamster D4 cells measured after 15 mins; format: cell-based
[22] = biological target: Folate receptor alpha (Homo sapiens) (UniProt P15328); assay: Displacement of [3H]folic acid from human FR-alpha receptor expressed in Chinese hamster RT16 cells measured after 15 mins; format: cell-based
Procedure, shortened: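 RT16 (FRα) or D4 (FRβ) CHO cells, ~5 x 10^6 per dish, stripped of bound folate with pH 3.5 acetate buffer. Then incubated in HEPES-buffered saline pH 7.4 with 50 nM [3H]folic acid ± unlabeled ligand 1-1000 nM. Bound label normalized to protein. […] Mean ± SE, 3 experiments.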

Chain of Folate receptor alpha (Homo sapiens) (P15328 25-234 limits assumed): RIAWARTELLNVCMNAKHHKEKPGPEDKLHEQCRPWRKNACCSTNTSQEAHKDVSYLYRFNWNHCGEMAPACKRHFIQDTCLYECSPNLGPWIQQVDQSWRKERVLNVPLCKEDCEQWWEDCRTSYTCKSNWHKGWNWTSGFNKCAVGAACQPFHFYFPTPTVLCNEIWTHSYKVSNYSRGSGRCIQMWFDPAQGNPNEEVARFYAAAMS
Chain of Folate receptor beta (Homo sapiens) (P14207 17-230 limits assumed): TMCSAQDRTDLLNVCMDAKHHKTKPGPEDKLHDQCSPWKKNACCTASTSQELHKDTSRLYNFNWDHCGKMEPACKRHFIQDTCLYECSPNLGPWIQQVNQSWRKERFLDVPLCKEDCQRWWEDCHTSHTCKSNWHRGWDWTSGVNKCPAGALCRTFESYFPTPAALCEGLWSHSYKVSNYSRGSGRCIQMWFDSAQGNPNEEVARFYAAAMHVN

SMILES | IC50 (KB [12]) | IC50 (KB [20]) | inhibition [1] | IC50 [3] | inhibition [4] | inhibition [5] | Activity (KB [7]) | Activity (KB [9]) | IC50 [14] | Activity (KB [15]) | further results
Nc1nc2[nH]cc(CCc3ccc(C(=O)N[C@@H](CCC(=O)O)C(=O)O)cc3)c2c(=O)[nH]1 [PEMETREXED] |  |  | 75% | 849 nM | 85% | 40% |  |  |  |  | Activity (Mus musculus [2]): 14%; Time (IGROV-1 [6]): 0 days
Nc1nc2[nH]c(CCCCc3ccc(C(=O)N[C@@H](CCC(=O)O)C(=O)O)nc3)cc2c(=O)[nH]1 | 368 nM | 0.37 nM | 40% | > 1000 nM | 70% | 10% | Active | inactive | > 1000 nM | inactive | TGI (IGROV-1 [8]): Active; inhibition [10]: > 90%; Time (IGROV-1 [11]): 45 days; IC50 (IGROV-1 [13]): 846 nM; Ki [16]: 332 nM; IC50 (IGROV-1 [17]): 0.68 nM; Activity (Mus musculus [18]): 5%; TGI (IGROV-1 [19]): inactive
C#CCC(Cc1cnc2nc(N)nc(N)c2n1)c1ccc(C(=O)N[C@@H](CCC(=O)O)C(=O)O)cc1 (mixture of isomers) [PRALATREXATE] |  |  |  | 819 nM |  |  |  |  | > 1000 nM |  | 

More lines, main results first:

IC50 (KB [12]) | IC50 (KB [20]) | SMILES | inhibition [1] | IC50 [3] | inhibition [4] | inhibition [5] | Activity (KB [7]) | Activity (KB [9]) | IC50 [14] | Activity (KB [15]) | further results
> 1000 nM | 667 nM | Nc1nc2[nH]c(CCCCc3cccc(C(=O)N[C@@H](CCC(=O)O)C(=O)O)n3)cc2c(=O)[nH]1 |  | > 1000 nM |  |  | Active | inactive | > 1000 nM | inactive | inhibition [21]: inactive; inhibition [22]: inactive
> 1000 nM | > 1000 nM | Nc1nc2[nH]c(CCC#Cc3cccc(C(=O)N[C@@H](CCC(=O)O)C(=O)O)n3)cc2c(=O)[nH]1 |  | > 1000 nM |  |  |  |  | > 1000 nM |  | 
